Active and inactive are the calls of the source. The rule behind the calls is not given here.
How the values were obtained:
Trypanosoma cruzi [1] = test: Antitrypanosomal activity against bloodstream trypomastigote stage of Trypanosoma cruzi Y infected in monkey LLC-MK2 cells assessed as reduction in parasite motility measured after 24 hrs by neubauer chamber method; type: functional, organism-based; conditions: LLC-MK2, 24 h
Summary of the method: (§1)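 Y strain trypomastigotes from LLC-MK2 supernatants, 4x10^5/well, incubated 24 h at 37°C, 5% CO2 with five concentrations; viable parasites counted by motility in Neubauer chamber. Inhibition versus untreated cultures; IC50 by non-linear regression; benznidazole reference.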

[2] = Cytotoxicity against mouse J774 cells assessed as reduction in cell viability after 72 hrs by alamar blue assay; type: cell-based
Summary of the method: (§2)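 H9c2 or J774 cells (1 x 10^4/well) in DMEM/10% FBS preincubated 24 h, then exposed 72 h to six concentrations (0.41 to 100 µM) in triplicate, DMSO under 1%. Viability by AlamarBlue, read after 6 h at 570/600 nm; CC50 from three independent experiments; gentian violet positive control.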

[3] = Cytotoxicity against rat H9c2 cells assessed as reduction in cell viability after 72 hrs by alamar blue assay; type: cell-based; summary of the method: as §2
[4] = target: Cruzipain (Trypanosoma cruzi) (UniProt P25779); test: Inhibition of recombinant Trypanosoma cruzi cruzain at 10 uM preincubated for 10 mins followed by Z-FR-AMC substrate addition measured for 5 mins at 12 secs time interval by […] relative to control
Chain of Cruzipain (Trypanosoma cruzi) (P25779 123-467 limits assumed): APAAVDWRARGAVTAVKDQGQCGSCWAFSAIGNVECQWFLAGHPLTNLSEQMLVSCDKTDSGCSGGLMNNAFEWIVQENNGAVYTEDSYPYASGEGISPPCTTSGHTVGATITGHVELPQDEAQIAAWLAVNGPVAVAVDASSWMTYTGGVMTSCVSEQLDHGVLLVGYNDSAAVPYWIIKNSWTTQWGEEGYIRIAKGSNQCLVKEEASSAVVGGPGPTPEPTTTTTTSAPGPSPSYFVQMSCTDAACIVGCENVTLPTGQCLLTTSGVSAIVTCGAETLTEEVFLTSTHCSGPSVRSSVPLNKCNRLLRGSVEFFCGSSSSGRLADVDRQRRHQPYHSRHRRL
Summary of the method: (§3)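 Cruzain 0.5 nM in 0.1 M sodium acetate pH 5.5, 1 mM beta-mercaptoethanol, 0.01% Triton X-100, 25 °C; 10 min preincubation, then Z-FR-AMC 2.5 µM (Km 1 µM). Fluorescence (ex 340, em 440) read continuously 5 min; initial rates versus DMSO control. Screens at 10 µM, two independent runs in triplicate; IC50 from at least seven concentrations, four-parameter fit, at least two curves.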

[5] = Solubility of the compound in pH 5.5 sodium acetate buffer at 10 uM; conditions: pH 5.5, 10 µM
Cruzipain = Cruzipain (Trypanosoma cruzi, UniProt P25779); test: Inhibition of recombinant Trypanosoma cruzi cruzain preincubated for 10 mins followed by Z-FR-AMC substrate addition measured for 5 mins at 12 secs time interval by flow cytometry relative to control; summary of the method: as §3
Chain of Cruzipain (P25779 whole entry): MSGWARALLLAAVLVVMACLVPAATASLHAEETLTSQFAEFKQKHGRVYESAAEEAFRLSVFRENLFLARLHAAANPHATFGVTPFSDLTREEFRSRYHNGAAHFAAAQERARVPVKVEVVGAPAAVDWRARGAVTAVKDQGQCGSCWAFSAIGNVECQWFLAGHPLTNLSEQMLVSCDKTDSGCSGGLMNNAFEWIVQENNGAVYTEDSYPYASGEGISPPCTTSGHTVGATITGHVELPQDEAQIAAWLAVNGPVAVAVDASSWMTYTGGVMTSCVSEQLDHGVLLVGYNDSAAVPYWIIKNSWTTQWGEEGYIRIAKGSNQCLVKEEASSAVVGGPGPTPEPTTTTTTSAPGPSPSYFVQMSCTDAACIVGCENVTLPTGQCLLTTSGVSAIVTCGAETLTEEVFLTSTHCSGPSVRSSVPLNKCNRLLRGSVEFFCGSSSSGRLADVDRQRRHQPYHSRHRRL

Trypanosoma cruzi [6] = test: Antitrypanosomal activity against Trypanosoma cruzi Y trypomastigotes infected in mouse J774 cells measured after […] by contrast phase microscopic method; type: functional, organism-based
[7] = Cytotoxicity against mouse J774 cells; type: cell-based; summary of the method: as §2
[8] = Safety index, ratio of compound CC50 to gentian violet CC50 for cytotoxicity against mouse J774 cells; type: cell-based; summary of the method: as §2
[9] = Safety index, ratio of compound CC50 to gentian violet CC50 for cytotoxicity against rat H9c2 cells; type: cell-based; summary of the method: as §2
Trypanosoma cruzi [10] = test: Potency index, ratio of benznidazole IC50 to compound IC50 for antitrypanosomal activity against bloodstream trypomastigote stage of Trypanosoma cruzi Y infected in monkey LLC-MK2 cells; type: functional; summary of the method: as §1
Trypanosoma cruzi [11] = test: Antitrypanosomal activity against bloodstream trypomastigote stage of Trypanosoma cruzi Y assessed as induction of mitochondrial membrane potential loss at 0.4 to 0.8 uM measured after 24 hrs by Rho-123 staining based FACS analysis; type: functional, organism-based
Summary of the method: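 Trypomastigotes (1 x 10^7/mL) from LLC-MK2 culture supernatants, exposed 24 h at 37°C in DMEM with FBS; washed in PBS, stained 15 min with 5 µg/mL Rhodamine 123, washed, analysed immediately by flow cytometry; 10,000 events gated on trypomastigote region.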

Trypanosoma cruzi [12] = test: Induction of apoptosis in bloodstream trypomastigote stage of Trypanosoma cruzi Y assessed as viable cells at 0.4 uM measured after 24 hrs by Annexin V-FITC/propidium iodide staining based flow cytometry (reference value: 89.73%); type: functional
Trypanosoma cruzi [13] = test: Induction of apoptosis in bloodstream trypomastigote stage of Trypanosoma cruzi Y assessed as early apoptotic cells at 0.4 uM measured after 24 hrs by Annexin V-FITC/propidium iodide staining based flow cytometry (reference value: 8.25%); type: functional
Trypanosoma cruzi [14] = test: Induction of apoptosis in bloodstream trypomastigote stage of Trypanosoma cruzi Y assessed as late apoptotic cells at 0.4 uM measured after 24 hrs by Annexin V-FITC/propidium iodide staining based flow cytometry (reference value: 1.51%); type: functional
Trypanosoma cruzi [15] = test: Induction of apoptosis in bloodstream trypomastigote stage of Trypanosoma cruzi Y assessed as necrotic cells at 0.4 uM measured after 24 hrs by Annexin V-FITC/propidium iodide staining based flow cytometry (reference value: 0.5%); type: functional
Trypanosoma cruzi [16] = test: Antitrypanosomal activity against bloodstream trypomastigote stage of Trypanosoma cruzi Y infected in Balb/c mouse macrophages assessed as reduction in number of infected cells measured after 3 days by hoeschst staining based confocal microscopic method; type: functional, organism-based
Summary of the method: (§4)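 BALB/c peritoneal macrophages (5x10^4/well) in DMEM/10% FBS, infected with trypomastigotes (10:1) for 2 h, washed, held 24 h, then treated 72 h (test at 8, 2, 0.5 µM; benznidazole 5 µM control). Formaldehyde-fixed, Hoechst-stained, imaged by confocal high-content microscopy for infected cells and amastigotes per 100 cells; six determinations; ANOVA with Bonferroni.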

Trypanosoma cruzi [17] = test: Antitrypanosomal activity against bloodstream trypomastigote stage of Trypanosoma cruzi Y infected in Balb/c mouse macrophages assessed as reduction in number of intracellular amastigotes measured after 3 days by hoeschst staining based confocal microscopic method; type: functional, organism-based; summary of the method: as §4
Trypanosoma cruzi [18] = test: Synergistic antitrypanosomal activity against bloodstream trypomastigote stage of Trypanosoma cruzi Y infected in monkey LLC-MK2 cells measured after 24 hrs in presence of benznidazole; type: functional
Summary of the method: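 Doubling dilutions of each drug alone or in fixed-ratio combinations tested on trypomastigotes by the 24 h motility assay; combination index by Chou-Talalay method and isobologram.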

Trypanosoma cruzi [19] = test: (§5) Antitrypanosomal activity against bloodstream trypomastigote stage of Trypanosoma cruzi Y infected in Balb/c mouse assessed as reduction in blood parasitaemia at 25 mg/kg, po qd administered for 5 consecutive days starting from day 5 post infection measured on day 8 post infection relative to control; type: functional; set-up: scale not given: the % may be the effect or the level left
Summary of the method: (§6)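 Female BALB/c mice (18-22 g, 6-8 weeks) infected i.p. with 10^4 Y strain bloodstream trypomastigotes in saline; six per group. From day 5, oral dosing once daily for 5 days; vehicle saline with 20% DMSO. Parasitaemia counted as motile parasites in 5 µL tail-vein blood; reduction = (vehicle mean − treated mean)/vehicle mean × 100. Mortality followed to 30 days post-treatment.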

Trypanosoma cruzi [20] = test: as §5, with “12” for “8”; type: functional; set-up: scale not given: the % may be the effect or the level left; summary of the method: as §6
Trypanosoma cruzi [21] = test: Antitrypanosomal activity against bloodstream trypomastigote stage of Trypanosoma cruzi Y infected in Balb/c mouse assessed as protection against mouse mortality at 25 mg/kg, po qd administered for 5 consecutive days starting from day 5 post infection measured up to 30 days post treatment; type: functional, organism-based; summary of the method: as §6
Mus musculus = test: Toxicity in Balb/c mouse infected with Trypanosoma cruzi Y trypomastigotes assessed as behavioral alteration at 25 mg/kg, po qd administered for 5 consecutive days starting from day 5 post infection; type: organism-based; conditions: in vivo; summary of the method: as §6

Row | IC50 (Trypanosoma cruzi [1]) [µM] | inhibition [4] [%] | solubility [5] | SMILES | CC50 at 72 h [2] [µM] | CC50 at 72 h [3] [µM] | also measured
1 | 16.8 | 32 | Soluble | C/C(=N\Nc1nc(-c2ccncc2)cs1)c1ccc(Cl)c(Cl)c1 | 39.8 | 41.9 | 
2 | 47.7 | 75 | Soluble | C/C(=N\Nc1nc(-c2ccc(C)cc2)cs1)c1ccc(Cl)c(Cl)c1 | > 50 | > 50 | 
3 | > 50 | 32 | Soluble | C/C(=N\Nc1nc(-c2ccc(F)cc2)cs1)c1ccc(Cl)c(Cl)c1 | > 50 | > 50 | 
4 | > 50 | 35 | Soluble | C/C(=N\Nc1nc(-c2ccc(Cl)cc2Cl)cs1)c1ccc(Cl)c(Cl)c1 | > 50 | > 50 | 
5 | > 50 | 59 | Soluble | C/C(=N\Nc1nc(-c2ccccc2)cs1)c1ccc(Cl)c(Cl)c1 | > 50 | > 50 | 
6 | > 50 | 43 | Soluble | C/C(=N\Nc1nc(-c2ccc(Br)cc2)cs1)c1ccc(Cl)c(Cl)c1 | > 50 | > 50 | 
7 | 6 | 38 | Soluble | C/C(=N\Nc1nc(-c2ccc(Cl)c(Cl)c2Cl)cs1)c1ccc(Cl)c(Cl)c1 | 21.3 | 17 | 
8 | 0.37 | 17 | Soluble | C/C(=N\Nc1nc(-c2ccccn2)cs1)c1ccc(Cl)c(Cl)c1 | 10.1 | 10.2 | selectivity ratio [8]: 22; selectivity ratio [9]: 7; Ratio IC50 (Trypanosoma cruzi [10]): 28; Activity (Trypanosoma cruzi [11]): Active; Activity (Trypanosoma cruzi [12]): 74.62%; Activity (Trypanosoma cruzi [13]): 18.05%; Activity (Trypanosoma cruzi [14]): 7.13%; Activity (Trypanosoma cruzi [15]): 0.19%; Activity (Trypanosoma cruzi [16]): Dose-dependent effect; Activity (Trypanosoma cruzi [17]): Dose-dependent effect; CI (Trypanosoma cruzi [18]): 0.37; Activity (Trypanosoma cruzi [19]): 54.6%; Activity (Trypanosoma cruzi [20]): 64.1%; Activity (Trypanosoma cruzi [21]): Active; Activity (Mus musculus): Non-Toxic
9 | 17.1 | 41 | Soluble | COc1ccc(-c2csc(N/N=C(\C)c3ccc(Cl)c(Cl)c3)n2)cc1 | > 50 | > 50 | 
10 | > 50 | 31 | Soluble | C/C(=N\Nc1nc(-c2ccc(Cl)cc2)cs1)c1ccc(Cl)c(Cl)c1 | > 50 | > 50 | 
11 | > 50 |  | Soluble | C/C(=N\Nc1nc(-c2ccc(Cl)c(Cl)c2)cs1)c1ccc(Cl)c(Cl)c1 | > 50 | > 50 | 

Second part, the compound before the results:

Row | SMILES | IC50 (Trypanosoma cruzi [1]) [µM] | inhibition [4] [%] | solubility [5] | CC50 at 72 h [2] [µM] | CC50 at 72 h [3] [µM] | also measured
12 | C/C(=N\Nc1nc(CCl)cs1)c1ccc(Cl)c(Cl)c1 | > 50 | 50 | Soluble | > 50 | > 50 | 
13 | CN(C)c1ccc(C(=C2C=CC(=[N+](C)C)C=C2)c2ccc(N(C)C)cc2)cc1 [GENTIAN VIOLET] |  |  |  |  | 1.5 | 
14 | C/C(=N\N=c1\scc(-c2ccccc2)n1-c1ccccc1)c1ccc(Cl)c(Cl)c1 | > 50 | 31 | Soluble | > 50 | > 50 | 
15 | C/C(=N\Nc1nc(-c2ccc3ccccc3c2)cs1)c1ccc(Cl)c(Cl)c1 | > 50 | 44 | Soluble | > 50 | > 50 | 
16 | C/C(=N\Nc1nc(-c2ccccc2)c(C)s1)c1ccc(Cl)c(Cl)c1 | 17.8 | 76 | Soluble | > 50 | > 50 | 
17 | C/C(=N\Nc1nc(-c2ccc(-c3ccccc3)cc2)cs1)c1ccc(Cl)c(Cl)c1 | > 50 | 44 | Soluble | > 50 | > 50 | 
18 | C/C(=N\Nc1nc(-c2cccc([N+](=O)[O-])c2)cs1)c1ccc(Cl)c(Cl)c1 | > 50 |  | Soluble | > 50 | > 50 | 
19 | C/C(=N\N=c1\scc(-c2ccccc2)n1C)c1ccc(Cl)c(Cl)c1 | > 50 | 12 | Soluble | > 50 | > 50 | 
20 | C/C(=N\Nc1nc(C)c(C)s1)c1ccc(Cl)c(Cl)c1 | 10.5 | 84 | Soluble | 41.8 | > 50 | IC50 (Cruzipain): 9 µM
21 | C/C(=N\Nc1nc(-c2ccc(Br)cc2)c(C)s1)c1ccc(Cl)c(Cl)c1 | 19.1 | 74 | Soluble | > 50 | > 50 | 
22 | C/C(=N\N=C(\N)S)c1ccc(Cl)c(Cl)c1 |  |  |  |  |  | IC50 (Trypanosoma cruzi [6]): 7.1 µM; CC50 [7]: > 100 µM
23 | C/C(=N\Nc1nc(-c2ccc([N+](=O)[O-])cc2)cs1)c1ccc(Cl)c(Cl)c1 | > 50 |  | Soluble | > 50 | > 50 | 
24 | C/C(=N\Nc1nc(C)cs1)c1ccc(Cl)c(Cl)c1 | 17.1 | 97 | Soluble | 33.7 | 26.1 | IC50 (Cruzipain): 0.6 µM

From ChEMBL document CHEMBL4138128, “Structural design, synthesis and pharmacological evaluation of thiazoles against Trypanosoma cruzi” (Eur J Med Chem, 2017)
